Data: ChEMBL document CHEMBL4715736, “Identification of anticancer agents based on the thieno[2,3-b]pyridine and 1H-pyrazole molecular scaffolds” (2016)

Legend:
Format in all cases: functional
Settings in all cases: read-out: Activity
PC-3 = assay: Growth inhibition of human PC-3 cells assessed as cell growth at 10 uM incubated for 48 hrs by sulforhodamine B assay relative to control
Procedure, shortened: (§1)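 Run by the NCI Developmental Therapeutics Program as part of its 60-line human tumour panel. Each compound tested at a single 10 µM dose. Growth expressed as % relative to untreated control cells (100%).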

NCI-H322M = assay: Growth inhibition of human NCI-H322M cells assessed as cell growth at 10 uM incubated for 48 hrs by sulforhodamine B assay relative to control
Procedure, shortened: (§2)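 Submitted to the NCI Developmental Therapeutics Program for the NCI60 human tumour cell line panel. First screen at a single 10 µM concentration. Read-out is growth relative to untreated control cells set at 100%.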

NCI-H23 = assay: Growth inhibition of human NCI-H23 cells assessed as cell growth at 10 uM incubated for 48 hrs by sulforhodamine B assay relative to control; procedure, shortened: as §2
OVCAR-5 = assay: Growth inhibition of human OVCAR-5 cells assessed as cell growth at 10 uM incubated for 48 hrs by sulforhodamine B assay relative to control; procedure, shortened: as §1
MCF7 = assay: Growth inhibition of human MCF7 cells assessed as cell growth at 10 uM incubated for 48 hrs by sulforhodamine B assay relative to control; procedure, shortened: as §2
MDA-MB-231 = assay: Growth inhibition of human MDA-MB-231 cells assessed as cell growth at 10 uM incubated for 48 hrs by sulforhodamine B assay relative to control; procedure, shortened: as §2
LOX IMVI = assay: Growth inhibition of human LOX IMVI cells assessed as cell growth at 10 uM incubated for 48 hrs by sulforhodamine B assay relative to control; procedure, shortened: as §2
MDA-MB-468 = assay: Growth inhibition of human MDA-MB-468 cells assessed as cell growth at 10 uM incubated for 48 hrs by sulforhodamine B assay relative to control; procedure, shortened: as §2
ACHN = assay: Growth inhibition of human ACHN cells assessed as cell growth at 10 uM incubated for 48 hrs by sulforhodamine B assay relative to control
Procedure, shortened: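 NCI Developmental Therapeutics Program NCI60 human tumour cell line panel, one-dose primary screen with every compound at 10 µM. Growth is expressed as % of untreated control cells (100%).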

SF-539 = assay: Growth inhibition of human SF-539 cells assessed as cell growth at 10 uM incubated for 48 hrs by sulforhodamine B assay relative to control; procedure, shortened: as §1
DU-145 = assay: Growth inhibition of human DU-145 cells assessed as cell growth at 10 uM incubated for 48 hrs by sulforhodamine B assay relative to control
Procedure, shortened: (§3)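 NCI Developmental Therapeutics Program NCI60 panel. Compounds that were active in the 10 µM one-dose screen went on to dose–response testing. Growth at each concentration is expressed relative to untreated control (100%). GI50 (concentration giving 50% of maximal inhibition of proliferation) and TGI (concentration giving total growth inhibition) were derived from the curves.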

HOP-92 = assay: Growth inhibition of human HOP-92 cells assessed as cell growth at 10 uM incubated for 48 hrs by sulforhodamine B assay relative to control; procedure, shortened: as §2
NCI/ADR-RES = assay: Growth inhibition of human NCI/ADR-RES cells assessed as cell growth at 10 uM incubated for 48 hrs by sulforhodamine B assay relative to control; procedure, shortened: as §2
A549 = assay: Growth inhibition of human A549/ATCC cells assessed as cell growth at 10 uM incubated for 48 hrs by sulforhodamine B assay relative to control; procedure, shortened: as §3
SK-MEL-28 = assay: Growth inhibition of human SK-MEL-28 cells assessed as cell growth at 10 uM incubated for 48 hrs by sulforhodamine B assay relative to control; procedure, shortened: as §1
HCC 2998 = assay: Growth inhibition of human HCC 2998 cells assessed as cell growth at 10 uM incubated for 48 hrs by sulforhodamine B assay relative to control; procedure, shortened: as §3
RPMI-8226 = assay: Growth inhibition of human RPMI-8226 cells assessed as cell growth at 10 uM incubated for 48 hrs by sulforhodamine B assay relative to control; procedure, shortened: as §1
U-251 = assay: Growth inhibition of human U-251 cells assessed as cell growth at 10 uM incubated for 48 hrs by sulforhodamine B assay relative to control; procedure, shortened: as §1
HL-60(TB) = assay: Growth inhibition of human HL-60(TB) cells assessed as cell growth at 10 uM incubated for 48 hrs by sulforhodamine B assay relative to control
Procedure, shortened: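 Screened by the NCI Developmental Therapeutics Program on its panel of 60 human tumour cell lines. Compounds were first tested at a single 10 µM dose, and compounds active there went to dose-response curves. Growth is expressed relative to untreated control (100%). GI50 (50% of maximal proliferation inhibition) and TGI (total growth inhibition) were derived from the dose-response data.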

COLO 205 = assay: Growth inhibition of human COLO 205 cells assessed as cell growth at 10 uM incubated for 48 hrs by sulforhodamine B assay relative to control; procedure, shortened: as §3
CCRF-CEM = assay: Growth inhibition of human CCRF-CEM cells assessed as cell growth at 10 uM incubated for 48 hrs by sulforhodamine B assay relative to control; procedure, shortened: as §3
SW-620 = assay: Growth inhibition of human SW-620 cells assessed as cell growth at 10 uM incubated for 48 hrs by sulforhodamine B assay relative to control; procedure, shortened: as §1
T47D = assay: Growth inhibition of human T47D cells assessed as cell growth at 10 uM incubated for 48 hrs by sulforhodamine B assay relative to control; procedure, shortened: as §1
IGROV-1 = assay: Growth inhibition of human IGROV-1 cells assessed as cell growth at 10 uM incubated for 48 hrs by sulforhodamine B assay relative to control; procedure, shortened: as §2
MDA-MB-435 = assay: Growth inhibition of human MDA-MB-435 cells assessed as cell growth at 10 uM incubated for 48 hrs by sulforhodamine B assay relative to control; procedure, shortened: as §2
Hs-578T = assay: Growth inhibition of human Hs-578T cells assessed as cell growth at 10 uM incubated for 48 hrs by sulforhodamine B assay relative to control; procedure, shortened: as §2
OVCAR-8 = assay: Growth inhibition of human OVCAR-8 cells assessed as cell growth at 10 uM incubated for 48 hrs by sulforhodamine B assay relative to control; procedure, shortened: as §1
SF-295 = assay: Growth inhibition of human SF-295 cells assessed as cell growth at 10 uM incubated for 48 hrs by sulforhodamine B assay relative to control; procedure, shortened: as §1
K562 = assay: Growth inhibition of human K562 cells assessed as cell growth at 10 uM incubated for 48 hrs by sulforhodamine B assay relative to control; procedure, shortened: as §2
SF-268 = assay: Growth inhibition of human SF-268 cells assessed as cell growth at 10 uM incubated for 48 hrs by sulforhodamine B assay relative to control; procedure, shortened: as §1
OVCAR-4 = assay: Growth inhibition of human OVCAR-4 cells assessed as cell growth at 10 uM incubated for 48 hrs by sulforhodamine B assay relative to control; procedure, shortened: as §1
UACC-62 = assay: Growth inhibition of human UACC-62 cells assessed as cell growth at 10 uM incubated for 48 hrs by sulforhodamine B assay relative to control; procedure, shortened: as §1

Structure (SMILES)	growth at 10 µM (PC-3)	growth at 10 µM (NCI-H322M)	growth at 10 µM (NCI-H23)	growth at 10 µM (OVCAR-5)	growth at 10 µM (MCF7)	growth at 10 µM (MDA-MB-231)	growth at 10 µM (LOX IMVI)	growth at 10 µM (MDA-MB-468)	growth at 10 µM (ACHN)	growth at 10 µM (SF-539)	growth at 10 µM (DU-145)	growth at 10 µM (HOP-92)	growth at 10 µM (NCI/ADR-RES)	growth at 10 µM (A549)	growth at 10 µM (SK-MEL-28)	growth at 10 µM (HCC 2998)	growth at 10 µM (RPMI-8226)	growth at 10 µM (U-251)	growth at 10 µM (HL-60(TB))	growth at 10 µM (COLO 205)	also measured
CCOc1ccc(-c2cc(N)n(S(=O)(=O)c3ccc(OC)cc3)n2)cc1	88.6%	102%	115%	107%	88.2%	92.4%	105%	87.4%	102%	98.4%	110%	82.2%	103%	92.5%	103%	112%	94.1%	101%	126%	116%	growth at 10 µM (CCRF-CEM): 86.8%; growth at 10 µM (SW-620): 110%; growth at 10 µM (T47D): 96.4%; growth at 10 µM (IGROV-1): 96.6%; growth at 10 µM (MDA-MB-435): 101%; growth at 10 µM (Hs-578T): 99.7%; growth at 10 µM (OVCAR-8): 96.6%; growth at 10 µM (SF-295): 115%; growth at 10 µM (K562): 105%; growth at 10 µM (SF-268): 109%; growth at 10 µM (OVCAR-4): 103%; growth at 10 µM (UACC-62): 92.5%
Cc1ccc(S(=O)(=O)n2ccc(-c3ccc(OCCCF)cc3)n2)cc1	73.5%	93.7%	78.7%	110%	78.3%	93.9%	92.5%	44.4%	97.4%	95.2%	99.3%	71.8%	77.1%	78.8%	85%	93.9%	72.8%	85%	107%	101%	growth at 10 µM (CCRF-CEM): 75.6%; growth at 10 µM (SW-620): 103%; growth at 10 µM (T47D): 72.9%; growth at 10 µM (IGROV-1): 92.5%; growth at 10 µM (MDA-MB-435): 91.3%; growth at 10 µM (Hs-578T): 109%; growth at 10 µM (OVCAR-8): 87.7%; growth at 10 µM (SF-295): 83.7%; growth at 10 µM (K562): 55.4%; growth at 10 µM (SF-268): 103%; growth at 10 µM (OVCAR-4): 73.2%; growth at 10 µM (UACC-62): 63.9%
O=S(=O)(c1ccc(Br)cc1)n1ccc(-c2ccc(OCCCF)cc2)n1	79.5%	104%	80.3%	103%	75.6%	101%	100%	39.8%	94.1%	90.2%	102%	74.1%	78.9%	75.7%	93.4%	90.3%	77.1%	90.7%	95.7%	102%	growth at 10 µM (CCRF-CEM): 92.3%; growth at 10 µM (SW-620): 107%; growth at 10 µM (T47D): 72.6%; growth at 10 µM (IGROV-1): 89%; growth at 10 µM (MDA-MB-435): 98.2%; growth at 10 µM (Hs-578T): 115%; growth at 10 µM (OVCAR-8): 95.1%; growth at 10 µM (K562): 55.6%; growth at 10 µM (SF-268): 98.5%; growth at 10 µM (OVCAR-4): 71.1%; growth at 10 µM (UACC-62): 59.9%
O=S(=O)(c1ccccc1)n1ccc(-c2ccc3c(c2)CCO3)n1	84.2%	91.4%	78.4%	103%	83.2%	82.9%	85.2%	42.4%	78.4%	86.7%	95%	41.8%	76%	78.8%	86.2%	90.8%	62.5%	73.6%	109%	96.9%	growth at 10 µM (CCRF-CEM): 76.7%; growth at 10 µM (SW-620): 93.7%; growth at 10 µM (T47D): 68.8%; growth at 10 µM (IGROV-1): 75.7%; growth at 10 µM (MDA-MB-435): 104%; growth at 10 µM (Hs-578T): 102%; growth at 10 µM (OVCAR-8): 84%; growth at 10 µM (SF-295): 83.3%; growth at 10 µM (K562): 56%; growth at 10 µM (SF-268): 92.8%; growth at 10 µM (OVCAR-4): 70.1%; growth at 10 µM (UACC-62): 73.1%
